From ChEMBL document CHEMBL1921722, “In vitro and in vivo evaluation of select kahalalide F analogs with antitumor and antifungal activities” (Bioorg Med Chem, 2011) come the findings set out here.

One series deals with Hs-578T. Kind of series: Cytotoxicity against human Hs578T cells by sulforhodamine B assay. The series is classed as functional. The method, boiled down:
(§1)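 NCI Developmental Therapeutics Program 60-cell-line human tumor panel screen, run at NCI. A single-concentration pre-screen was followed by a five-concentration dose-response in 10-fold steps. GI50 is the concentration that reduces growth of treated cells to half that of untreated control cells. TGI is the concentration that completely halts growth.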
(Sulforhodamine B stains cellular protein and so reports cell mass.)

In another series the test system is COLO 205. The series is described as follows: Cytotoxicity against human COLO205 cells by sulforhodamine B assay. It counts as functional. The settings on record: read-out: GI50. An outline of the steps: (§2)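 Run at NCI in the DTP 60-cell-line human tumor panel by standard procedure. Compounds were first screened at a single concentration, then tested at five tenfold-spaced concentrations. GI50 is the concentration reducing treated-cell growth to half that of untreated controls; TGI is the concentration completely halting growth.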

Another series relates to HT-29. The series is described as follows: Cytotoxicity against human HT-29 cells by sulforhodamine B assay. It counts as functional. Particulars: read-out: GI50. An outline of the steps: (§3)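 Run by the NCI Developmental Therapeutics Program on its 60-line human tumour cell panel using the standard procedure. Compounds went through a single-concentration prescreen first, and those active by NCI criteria went on to a five-concentration growth-inhibition test. GI50 is the concentration that cuts growth of treated cells to half that of untreated control cells.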

The subject of a further series is A549. Kind of series: Cytotoxicity against human A549 cells by sulforhodamine B assay. The series is classed as functional. Particulars: read-out: GI50. The method, boiled down:
as §2

Another series relates to UACC-257. The series is described as follows: Cytotoxicity against human UACC257 cells by sulforhodamine B assay. The series is classed as functional. Particulars: read-out: GI50. An outline of the steps: as §1
In the next series the test system is DU-145. The series is described as follows: Cytotoxicity against human DU145 cells by sulforhodamine B assay. It counts as functional. Particulars: read-out: GI50. The method, boiled down:
as §3

Another series has as its system KM12. Kind of series: Cytotoxicity against human KM12 cells by sulforhodamine B assay. The series is classed as functional. Particulars: read-out: GI50. The method, boiled down:
as §1

Another series has as its system HCC 2998. The series is described as follows: Cytotoxicity against human HCC2998 cells by sulforhodamine B assay. Particulars: read-out: GI50. It counts as functional. An outline of the steps:
as §3

Another series deals with PC-3. The series is described as follows: Cytotoxicity against human PC3 cells by sulforhodamine B assay. The series is classed as functional. Particulars: for GI50: read-out: GI50. An outline of the steps:
as §1

In the next series the test system is RPMI-8226. Kind of series: Cytotoxicity against human RPMI8226 cells by sulforhodamine B assay. It counts as functional. Particulars: read-out: GI50. An outline of the steps:
as §1

Another series has as its system SNB-75. Kind of series: Cytotoxicity against human SNB75 cells by sulforhodamine B assay. It counts as functional. Particulars: read-out: GI50. An outline of the steps: as §1
A further series relates to NCI-H322M. Kind of series: Cytotoxicity against human NCI-H322M cells by sulforhodamine B assay. The series is classed as functional. The settings on record: read-out: GI50. The method, boiled down: as §1
Another series concerns SK-OV-3. Kind of series: Cytotoxicity against human SKOV3 cells by sulforhodamine B assay. The series is classed as functional. Particulars: read-out: GI50. The method, boiled down: as §1
In another series the test system is Aspergillus fumigatus. The series is described as follows: Antimicrobial activity against Aspergillus fumigatus ATCC 90906 by CLSI method. The series is classed as functional, organism-based.
The next series deals with Cryptococcus neoformans. The series is described as follows: Antimicrobial activity against Cryptococcus neoformans ATCC 90113 by CLSI method. It counts as functional, organism-based.
For another series, the system named is Candida albicans. Kind of series: Antimicrobial activity against Candida albicans ATCC 90028 by CLSI method. It counts as functional, organism-based.
Series [1] deals with Mycobacterium intracellulare. The series is described as follows: Antimicrobial activity against Mycobacterium intracellular ATCC 23068 after 5 days by MABA assay. The series is classed as functional, organism-based. The settings on record: ATCC 23068, 120 h. The method, boiled down:
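M. intracellulare was tested by a modified Franzblau method. Samples were serially diluted in 20% DMSO/saline, run in duplicate, and inocula were adjusted by OD630. […] IC50 is 50% growth inhibition; MIC is the lowest concentration with no detectable growth.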
Background: Resazurin is reduced to fluorescent resorufin, in cell work by metabolically active cells.

Series [2] is described as follows: Acute toxicity in iv dosed mouse assessed as mortality. The settings on record: in vivo.
In a further series the test system is Fusarium sp. The series is described as follows: Antimicrobial activity against Fusarium sp. by CLSI method. The series is classed as functional, organism-based.
The subject of a further series is Escherichia coli. Kind of series: Antimicrobial activity against Escherichia coli ATCC 35218 by CLSI method. The series is classed as functional, organism-based.
The test system of another series is Staphylococcus aureus. The series is described as follows: Antimicrobial activity against methicillin-resistant Staphylococcus aureus ATCC 43300 by CLSI method. The series is classed as functional, organism-based.
For another series, the system named is Pseudomonas aeruginosa. Kind of series: Antimicrobial activity against Pseudomonas aeruginosa ATCC 27853 by CLSI method. It counts as functional, organism-based.

SMILES strings stand for the structures. Values after ≈ are worked out from the molar mass of the structure shown. Active and inactive are the calls of the source.

In general, GI50 refers to the concentration that inhibits growth by half. As usually defined, the TGI is the concentration at which net growth stops. In general, MIC refers to the lowest concentration that inhibits growth of the organism. A word on the IC50: it is the concentration that inhibits the measured activity by half. A higher IC50 goes with a need for much substance. As usually defined, the MBC is the smallest concentration meeting the test's criterion for killing. A lower MBC goes with greater bactericidal potency.

As for `CC(=O)O[C@H]1C(=O)[C@@]2(C)[C@H]([C@H](OC(=O)c3ccccc3)[C@]3(O)C[C@H](OC(=O)[C@H](O)[C@@H](NC(=O)c4ccccc4)c4ccccc4)C(C)=C1C3(C)C)[C@]1(OC(C)=O)CO[C@@H]1C[C@@H]2O` [PACLITAXEL], the 50% growth inhibitory concentration (GI50) in the series on Hs-578T (read-out: GI50) was 3 nM; in the series with COLO 205, 3 nM; with HT-29, 2 nM; in the series with A549, 4 nM; with UACC-257 it was 40 nM; in the series with DU-145, 5 nM. In addition, the GI50 in the series on KM12 came out at 4 nM; in the series on HCC 2998, 3 nM; in the series on PC-3 it was 4 nM; in the series with RPMI-8226, 2 nM; in the series on SNB-75, 4 nM; with NCI-H322M, 13 nM. In addition, the concentration for 50% growth inhibition (GI50) with SK-OV-3 worked out at 8 nM. Moreover, the TGI with Hs-578T (read-out: TGI) is 100 nM; with PC-3 (read-out: TGI), 10000 nM.

As to `C[C@@H]1[C@H](O)[C@@H](C)/C=C/C=C/C=C/C=C/C=C/C=C/C=C/[C@H](O[C@@H]2O[C@H](C)[C@@H](O)[C@H](N)[C@@H]2O)C[C@@H]2O[C@](O)(C[C@@H](O)C[C@@H](O)[C@H](O)CC[C@@H](O)C[C@@H](O)CC(=O)O[C@H]1C)C[C@H](O)[C@H]2C(=O)O` [AMPHOTERICIN B], in the series with Aspergillus fumigatus, the MFC was 2.5 µM (≈ 2.31 µg/mL) and it took 2.5 µM (≈ 2.31 µg/mL) to inhibit growth (MIC). Further, in the series on Cryptococcus neoformans, the MFC worked out at 0.06 µM (≈ 0.0554 µg/mL) and 0.016 µM (≈ 0.0148 µg/mL) was the least that counted as inhibitory (MIC). In the series on Candida albicans, this molecule gave an IC50 of 250 nM, an MFC of 1.25 µM (≈ 1.16 µg/mL) and a minimal inhibitory concentration (MIC) of 0.625 µM (≈ 0.578 µg/mL).

Regarding `O=C(O)c1cn(C2CC2)c2cc(N3CCNCC3)c(F)cc2c1=O` [CIPROFLOXACIN], in [1], the minimum bactericidal concentration (MBC) was over 1 µM and the minimal inhibitory concentration (MIC) amounted to 1 µM (≈ 0.331 µg/mL).

On to `C/C=C1\NC(=O)[C@H](Cc2ccccc2)NC(=O)[C@@H](C(C)C)NC(=O)[C@@H]([C@H](C)CC)NC(=O)[C@H](NC(=O)[C@H](NC(=O)[C@H](CCCN)NC(=O)[C@H]2CCCN2C(=O)[C@H](NC(=O)[C@@H](NC(=O)[C@@H](NC(=O)[C@H](NC(=O)CCCC(C)C)C(C)C)[C@@H](C)O)C(C)C)C(C)C)[C@H](C)CC)[C@H](C)OC(=O)[C@H](C(C)C)NC1=O` [KAHALALIDE F], for which the MTD in series [2] turned out to be 0.28 mg/kg. Further, in the series with Fusarium sp., the result was Active. The figures for the MFC against Aspergillus fumigatus, in the series on Cryptococcus neoformans and against Candida albicans were 20 µM (≈ 29.6 µg/mL), 5 µM (≈ 7.39 µg/mL) and 20 µM (≈ 29.6 µg/mL), respectively. Further, the minimal inhibitory concentration (MIC) was 10 µM (≈ 14.8 µg/mL) against Aspergillus fumigatus, over 20 µM in series [1], 5 µM (≈ 7.39 µg/mL) in the series on Cryptococcus neoformans and 10 µM (≈ 14.8 µg/mL) with Candida albicans. Moreover, the outcome in the series with Escherichia coli, in the series on Staphylococcus aureus and in the series with Pseudomonas aeruginosa was inactive. This molecule had a 50% inhibitory concentration (IC50) in series [1] of over 20000 nM. The molecule also gave a minimal bactericidal concentration (MBC) in series [1] of over 20 µM. The concentration for 50% growth inhibition (GI50) in the series on PC-3 is 170 nM.
